Among the data in the RNAGym collection of RNA variant scans (doi:10.1126/science.aae0568) are yeast fitness values, retold here.

B1: tRNA (parent)
chain: GUUCCGUUGGCGUAAUGGUAACGCGUCUCCCUCCUAAGGAGAAGACUGCGGGUUCGAGUCCCGUACGGAACG

This sample holds only a part of the variants without activity. Some results are limits rather than exact numbers.

The variants in the data set derive from B1. Put plainly: yeast fitness relative to wild type (ratio to wild type); higher = fitter; tRNA-Arg(CCU), competitive growth, 37 C, YPD. In a few lines: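 Gene amplicons from the start population and from each of six end populations were read by 100-nucleotide paired-end sequencing. Those end populations came from pooled Saccharomyces cerevisiae strains carrying tRNA-Arg(CCU) gene variants at the native locus, competed in YPD at 37°C for 24 hours. Fitness relative to wild type was worked out from changes in genotype frequencies. Genotypes needed ≥ 100 starting reads, and estimates < 0.5 were set to 0.5.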
Take U16A A20U G50A: the yeast fitness was 0.513.
The result for U16A A20C C29G G63A G68C reads at most 0.5.
The result for A15U G38A reads 0.635.
The result for A15U U28A A40C C46G reads at most 0.5; that for U16A A37U C62G, at most 0.5; that for U16A A37U C62A, at most 0.5.
On to U16A A21U C46U C61G, for which the yeast fitness was at most 0.5.
On to U16A A57U, for which the yeast fitness amounted to 0.732.
Regarding U16A A57C, the yeast fitness is 0.668.
The result for U16A A57G reads 0.974; that for A15U U28A C49U U59A C66A, at most 0.5.
The result for U16A A45C G63C U64C C66U reads at most 0.5; that for U16A, 0.992; that for A15U G23C C29U G50A, 0.616.
The result for A15U G23C A37G reads at most 0.5.
As for U16A A20U, the yeast fitness was determined as 0.855.
The result for U16A A20G reads 0.961.
With A15U G23C G41A C49A the figure was at most 0.5.
Consider U16A A45G G50A, for which the yeast fitness is at most 0.5.
The result for U16A A37C C60A U64C reads at most 0.5; that for U16A A42C U54A, at most 0.5.
With A15U G25A A36U the figure was 0.586; with U16A A21G C34U G67C, at most 0.5.
The result for U16A A40C C55A C66A reads at most 0.5; that for A15U U26A C60U G67A, at most 0.5.
For the variant A15U U32G G44A, the yeast fitness stood at 0.555.
Take U16A C22G U26C C34G A37C A40U A45G C62A: the yeast fitness was at most 0.5.
With U16A C22U U26C U54G the figure was at most 0.5.
With A15U G25C A57G the figure was at most 0.5; with A15U G58A C66G, 0.943; with A15U U16C G18C C29A A43G A45G C62G, at most 0.5.
The result for A15U G44A reads 0.65; that for A15U U53A G63A, at most 0.5.
For the variant A15U U16A C27G C55U C62U G67C, the yeast fitness was at most 0.5.
The result for U16A A57C C66U A69C reads at most 0.5; that for A15U G25A C46U G56A, 1.04.
The result for U16A A45C G63C U64C reads at most 0.5.
With A15U G23C C34G C55G the figure was at most 0.5; with A15U U19A, 0.767; with A15U G25A G44C G52A, at most 0.5.
For the variant U16A A21U C27U A40U C66A, the yeast fitness was at most 0.5.
With A15U U28A C33G the figure was 0.561; with A15U G39C, 0.597.
As to A15U U32C A42C, the yeast fitness is 0.596.
With A15U G25A G68A the figure was 0.698.
With A15U U35A A43G G67C the figure was at most 0.5; with A15U G23A A40C A57G C61U A65C, 0.629; with A15U U32C G52C, 0.539.
Take U16A C22A G56A: the yeast fitness turned out to be 0.696.
The result for A15U U16G G39A C60G A70G reads at most 0.5.
With A15U G23A G68C the figure was at most 0.5.
With A15U U19A A20G A40U A43U C60G C62U G68C, the yeast fitness was at most 0.5.
With A15U G67A A69U the figure was 0.558; with A15U G23C A45U G52A, at most 0.5.
The result for A15U U28A C33G A65G reads at most 0.5; that for A15U U54G, 0.539.
The result for A15U U54C reads 0.703.
Turning to U16A A20G C27U G41C G63A, the yeast fitness is at most 0.5.
Consider U16A A21C A36G G44A U59A, for which the yeast fitness was at most 0.5.
As for A15U G44C G68C, the yeast fitness is at most 0.5.
With U16A A36C A37G G56C the figure was at most 0.5.
With U16A A42G the figure was 0.749; with A15U U64G A69U, at most 0.5; with A15U U28A C33G U64A, at most 0.5.
On to A15U G25C C61G, for which the yeast fitness was at most 0.5.
Regarding A15U U26G U35A G41A, the yeast fitness is at most 0.5.
With A15U G50C C60U the figure was at most 0.5; with A15U G23C C33A C66U G68C, at most 0.5; with U16A A69U, 1.03.
The result for U16A A37C reads 0.653; that for U16A A20G C62A, 0.546; that for A15U U32G G44A G52A C61U A69C, at most 0.5.
The result for A15U U19A A36U U54A reads at most 0.5; that for U16A C22A C29U A36G A45C, at most 0.5.
For U16A A45C A65G, the yeast fitness was at most 0.5.
The result for U16A A20C C24G C33G reads at most 0.5; that for U16A A20U C46A, at most 0.5.
As to U16A A37G A43G, the yeast fitness is at most 0.5.
The result for A15U U16C A40U reads at most 0.5; that for A15U U16C A65G, at most 0.5.
With A15U U16G C55A A57C U59C the figure was at most 0.5; with A15U G56C, 0.549.
With A15U G56U the figure was 0.657.
U16A C22A C66U: the yeast fitness was 0.675.
The result for A15U U16C G38C G39A A43C C60G A65C reads at most 0.5; that for A15U G50A, 0.708; that for U16A A20G A21G C34U G44A C61A G67C, at most 0.5.
Turning to A15U U19C G23C C27G A45C G63C, the yeast fitness was at most 0.5.
The result for A15U U28A G38A G52C C60G reads at most 0.5; that for A15U G50A C55G, 0.666.
With A15U G39A A57G the figure was at most 0.5; with A15U U19A C24A, 0.641.
With A15U U28C C55G the figure was 0.589; with U16A A65C, 0.939.
As for A15U G25C U59A, the yeast fitness is at most 0.5.
For the variant A15U G25A G44C, the yeast fitness was determined as 0.566.
With U16A A21U C24A the figure was at most 0.5; with A15U G25A G44C G67U, 0.522.
The result for U16A A45U reads 1; that for A15U G25C C61U G63C, 0.545.
With U16A A21U A45C the figure was at most 0.5; with A15U G23C A40U G63C, at most 0.5.
For A15U U19C C31A G41C, the yeast fitness is 0.596.
The result for A15U U16C U35A G44A reads at most 0.5; that for A15U U53A, 0.648; that for A15U G38C G39A A43C U54C C60G A65C, at most 0.5.
With A15U U28A the figure was 0.57.
The result for U16A A21C C34A A37C G68A reads at most 0.5; that for A15U U19C C31U A40C, at most 0.5; that for A15U G38C G39A A43C, at most 0.5.
As to A15U G23C A45U C62A, the yeast fitness was at most 0.5.
The result for U16A A20U C24G C33G C61A G67C reads 0.561.
For U16A A21G C31U C34G A45C C66G, the yeast fitness is at most 0.5.
For U16A A42G C49G, the yeast fitness turned out to be 0.542.
The result for A15U U19C C31U A40C A57U reads at most 0.5; that for U16A A21C A37C G68A, 0.551; that for U16A A37U G56A A65U, at most 0.5.
The result for A15U G23U C24G reads at most 0.5; that for A15U U26C, 0.81.
As to A15U U26A, the yeast fitness came out at 0.666.
With U16A A21G C27G A57G the figure was at most 0.5; with A15U U53G A57C A69U, 0.625; with U16A C22G A45C, 0.607.
As to A15U G50C U54C, the yeast fitness is at most 0.5.
With U16A A21U C27U A40U A65U A70C the figure was at most 0.5.
With A15U G58C the figure was 0.916.
The result for A15U G58A reads 1; that for U16A A36G G51A U64C A65G, at most 0.5; that for U16A A21C G44A U59A, 0.847.
A15U G68A: the yeast fitness was found to be 0.62.
The result for U16A A42U G56A G58A reads 0.817; that for U16A C22U A69U, 0.64; that for U16A A45G G58A, 0.591.
With A15U G38C C46U A69U A70G the figure was at most 0.5; with A15U U26A A57C, at most 0.5.
With U16A A43C C49U the figure was 0.656; with U16A A21C, 0.686; with U16A A43U, 1.14.
Turning to U16A A43G, the yeast fitness is 1.01.
With A15U U19A A45C C55U A57U the figure was 0.583.
The result for A15U G38A A40C reads at most 0.5.
The result for A15U G38C G51C A70C reads at most 0.5; that for U16A A20U C24G C33G A65G C66A, at most 0.5.
In the case of U16A A37G A40C G58A, the yeast fitness came out at 0.604.
With U16A A20C C22U C33U A42G the figure was at most 0.5.
With A15U G18C C55U A69C the figure was at most 0.5; with A15U G52C G68A, at most 0.5; with A15U U28A C33G G56A, at most 0.5.
With A15U G48C the figure was 0.669; with A15U G23C U28G U32C A36U G38A C55A, 0.689.
For the variant A15U G25C C49G U59G, the yeast fitness was at most 0.5.
The result for A15U U28A G44A U64C reads at most 0.5; that for U16A A21C C29U, at most 0.5; that for A15U G23C C33A G63C G68U, at most 0.5.
The result for U16A A45C A69C reads 0.662; that for A15U G25C, 0.583.
With A15U U28C G44A A57G the figure was at most 0.5; with A15U G48C G67C, at most 0.5; with A15U U19C G38C, 0.589.
With U16A A21C G58A, the yeast fitness was at most 0.5.
As to U16A C22G C34U G51A, the yeast fitness is at most 0.5.
For the variant A15U G23C C33A G67C, the yeast fitness was at most 0.5.
The result for U16A A43G A69G A70G reads at most 0.5; that for A15U U47A G58A A65C, at most 0.5; that for A15U G38C A43C, at most 0.5.
As for A15U U35C G41A C60A A65U A69G, the yeast fitness came to 0.563.
With A15U U19A A20G A40U A43U C60G C62U A69G the figure was at most 0.5.
